Experimental data taken from ChEMBL document CHEMBL2384996 (J Med Chem, 2013).
Calls of active or inactive are those of the source. The rule behind the calls is not given here.

Legend:
Oocyte [1] = assay: Inhibition of Gloeobacter violaceus ligand-gated ion channel expressed in Xenopus laevis oocytes assessed as inhibition of MES buffer pH 5.5 -induced currents at 300 uM after 30 secs by voltage clamp technique; format: cell-based
Outline: (§1)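 GLIC expressed in Xenopus oocytes, two-electrode voltage clamp. Current elicited by pH 5.5 MES buffer (100 mM NaCl, 3 mM KCl, 1 mM CaCl2, 1 mM MgCl2, 10 mM MES) for 30 sec to steady state. Compound then co-applied for 30 sec in the same pH 5.5 buffer, followed by washout with buffer alone. Oocytes held in Barth's medium after injection.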

[2] = Antagonist activity at Gloeobacter violaceus ligand-gated ion channel expressed in Xenopus oocytes assessed as inhibition of MES buffer pH 5.5 -induced currents after 30 secs by voltage clamp technique; format: cell-based; settings: Oocyte; outline: as §1
Oocyte [3] = assay: Inhibition of Gloeobacter violaceus ligand-gated ion channel expressed in Xenopus laevis oocytes assessed as inhibition of MES buffer pH 5.5 -induced currents at 100 uM after 30 secs by voltage clamp technique; format: cell-based
Outline: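 GLIC-expressing oocytes kept in Barth's medium (88 mM NaCl, 1 mM KCl, 2.4 mM NaHCO3, 15 mM HEPES, 0.3 mM NaNO3, 0.7 mM CaCl2). Each cell was first given pH 5.5 buffer (100 mM NaCl, 3 mM KCl, 1 mM CaCl2, 1 mM MgCl2, 10 mM MES) for 30 sec. Compound was then co-applied in the same buffer for 30 sec, followed by washout. Mean ± sd, n ≥ 3 cells.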

Oocyte [4] = assay: Inhibition of Gloeobacter violaceus ligand-gated ion channel expressed in Xenopus laevis oocytes assessed as inhibition of MES buffer pH 5.5 -induced currents at 1 mM after 30 secs by voltage clamp technique; format: cell-based; outline: as §1
[5] = Dissociation constant, pKa of the compound; format: physicochemical
Oocyte [6] = assay: Inhibition of Gloeobacter violaceus ligand-gated ion channel expressed in Xenopus laevis oocytes assessed as inhibition of buffer at pH 4 -induced currents at 100 uM after 30 secs by voltage clamp technique; format: cell-based
Oocyte [7] = assay: Selectivity ratio of IC50 for Gloeobacter violaceus ligand-gated ion channel E177A mutant to IC50 for wild-type Gloeobacter violaceus ligand-gated ion channel expressed in Xenopus oocytes; format: cell-based
Oocyte [8] = assay: Selectivity ratio of IC50 for Gloeobacter violaceus ligand-gated ion channel R105A mutant to IC50 for wild-type Gloeobacter violaceus ligand-gated ion channel expressed in Xenopus oocytes; format: cell-based
Oocyte [9] = assay: Selectivity ratio of IC50 for Gloeobacter violaceus ligand-gated ion channel R77A mutant to IC50 for wild-type Gloeobacter violaceus ligand-gated ion channel expressed in Xenopus oocytes; format: cell-based
Oocyte [10] = assay: Inhibition of Gloeobacter violaceus ligand-gated ion channel expressed in Xenopus laevis oocytes assessed as inhibition of MES buffer-induced currents at 1 mM at pH 5.5 measured after wash-out by voltage clamp technique; format: cell-based
Gloeobacter violaceus [11] = assay: Inhibition of Gloeobacter violaceus ligand-gated ion channel E177A mutant at 100 uM
Outline: (§2)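 Alanine point mutants of GLIC expressed in Xenopus oocytes, voltage clamp. Compound co-applied with pH 5.5 buffer (100 mM NaCl, 3 mM KCl, 1 mM CaCl2, 1 mM MgCl2, 10 mM MES). Concentration-inhibition curves used for IC50; single-point inhibition taken at 100 μM, or at up to 1 mM. Mean ± sd, n ≥ 3 cells.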

Gloeobacter violaceus [12] = assay: Inhibition of Gloeobacter violaceus ligand-gated ion channel R133A mutant at 1 mM; outline: as §2
[13] = Inhibition of Gloeobacter violaceus ligand-gated ion channel E177A mutant; outline: as §2
Gloeobacter violaceus [14] = assay: Inhibition of Gloeobacter violaceus ligand-gated ion channel R105A mutant at 100 uM; outline: as §2
[15] = Inhibition of Gloeobacter violaceus ligand-gated ion channel R105A mutant; outline: as §2
Gloeobacter violaceus [16] = assay: Inhibition of Gloeobacter violaceus ligand-gated ion channel R77A mutant at 100 uM; outline: as §2
Gloeobacter violaceus [17] = assay: Inhibition of Gloeobacter violaceus ligand-gated ion channel E181A mutant at 100 uM; outline: as §2
[18] = Inhibition of Gloeobacter violaceus ligand-gated ion channel R77A mutant; outline: as §2
[19] = Inhibition of Gloeobacter violaceus ligand-gated ion channel E181A mutant; outline: as §2

Row | Structure (SMILES) | IC50 [2] | pKa [5] | inhibition (Oocyte [4]) | also measured
1 | NC(=O)/C=C/c1ccc(O)c(O)c1 | 347 µM |  |  | inhibition (Oocyte [1]): 51.6%
2 | O=C(O)/C=C/c1ccc2c(c1)OCO2 | 28.8 µM |  |  | inhibition (Oocyte [3]): 79.7%
3 | O=C(O)COc1ccccc1 | 53.3 µM | 3.2 | 98.5% | 
4 | COc1ccc2cc(C(=O)O)c(=O)oc2c1 | 168 µM |  | 96% | 
5 | O=C(O)C(=Cc1ccccc1)C(=O)O | 7940 µM | 3.5 | 25% | 
6 | CCNC(=O)/C=C/c1ccc(O)c(O)c1 | 295 µM |  | 81.6% | inhibition (Oocyte [6]; 300 uM, in the assay text read “at 300 uM” for “at 100 uM”): inactive
7 | COc1ccc(/C=C/C(=O)O)cc1OC | 206 µM | 4.55 | 75.6% | 
8 | O=C(O)c1cc2ccccc2oc1=O [COUMARIN-3-CARBOXYLIC ACID] | 282 µM | 3.6 | 84% | 
9 | CCOC(=O)/C=C/c1ccc(O)c(O)c1 [ETHYL CAFFEATE] | 246 µM |  | 91.8% | 
10 | COC(=O)/C=C/c1ccc(O)c(O)c1 [METHYLCAFFEATE] | 388 µM |  | 78% | 

More lines, in order of falling IC50 [2], values ahead:

Row | IC50 [2] | pKa [5] | Structure (SMILES) | inhibition (Oocyte [4]) | also measured
11 | 86.8 µM | 4.3 | O=C(O)CCc1ccc(O)c(O)c1 [DIHYDROCAFFEIC ACID] | 90.5% | 
12 | 83.5 µM | 3.45 | O=C(O)C(=C/C=C/c1ccccc1)C(=O)O | 92.2% | 
13 | 73.9 µM |  | OC/C=C/c1ccc(O)c(O)c1 | 95.2% | 
14 | 61.4 µM | 4.45 | O=C(O)c1ccc2ccccc2c1 [BETA-NAPHTOIC ACID] | 96.4% | 
15 | 34.6 µM |  | O=C(O)/C=C/c1ccccc1 [CINNAMIC ACID] | 97.5% | 
16 | 25.3 µM | 4.6 | O=C(O)/C=C/c1cccc(C(F)(F)F)c1 | 94.6% | 
17 | 16.7 µM | 4.35 | O=C(O)/C=C/c1ccc(O)c(O)c1 [CAFFEIC ACID] | 93.8% | Ratio IC50 (Oocyte [7]): > 10; Ratio IC50 (Oocyte [8]): > 10; Ratio IC50 (Oocyte [9]): > 10; inhibition (Oocyte [6]; 100 uM): inactive; inhibition (Oocyte [10]): inactive; inhibition (Gloeobacter violaceus [11]): 15%; inhibition (Gloeobacter violaceus [12]): inactive; IC50 [13]: 506 µM; inhibition (Gloeobacter violaceus [14]): 15%; IC50 [15]: 420 µM; inhibition (Gloeobacter violaceus [16]): 15%; inhibition (Gloeobacter violaceus [17]): 80%; IC50 [18]: 945 µM; IC50 [19]: 24.1 µM
18 | 13.7 µM | 4.8 | O=C(O)/C=C/c1cccc(Cl)c1 [3-CHLORO-CINNAMIC ACID] | 95% | 
19 | 13.5 µM |  | COc1ccc(/C=C/C(=O)O)cc1O [ISOFERULIC ACID] | 98.5% | 
20 | 9.59 µM |  | O=C(O)/C=C/c1ccc(O)cc1 [COUMARIC ACID] |  | inhibition (Oocyte [1]): 91.4%
